Measured values from ChEMBL document CHEMBL1671683, “Activity of linezolid in an in vitro pharmacokinetic-pharmacodynamic model using different dosages and Staphylococcus aureus and Enterococcus faecalis strains with and without a hypermutator phenotype” (Antimicrob Agents Chemother, 2010).

Columns and labels:
[1] = Mean residence time in two-compartment pharmacokinetic/pharmacodynamic model at 600 mg, bid administered as 0.5 hr infusion over 24 hrs; type: ADME, organism-based; details: in vivo, iv
Staphylococcus aureus [2] = test: Bactericidal activity against 0.5 hrs peripheral compartment culture samples of Staphylococcus aureus RN4220 MutS2 in two-compartment pharmacokinetic/pharmacodynamic model assessed as effect on bacterial count at 600 mg, bid administered as 0.5 hr infusion; type: functional
Method in brief: (§1)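 Two-compartment hollow-fibre model in cation-adjusted, protein-free MH broth, 37°C. Linezolid given as simulated 0.5-h infusion twice daily. Inoculum grown 18 h, concentrated 50-fold and placed in the peripheral compartment 3 h before t0. Peripheral samples at set times counted by dilution plating. First 10-fold dilution not plated, limiting detection to 2–3 log10 CFU/ml. Δlog CFU/ml taken from t0 count. Duplicates.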

Enterococcus faecalis [3] = test: Bactericidal activity against 24 hrs peripheral compartment culture samples of Enterococcus faecalis Ef1497 MutM3 in two-compartment pharmacokinetic/pharmacodynamic model assessed as effect on bacterial count at 200 mg, bid administered as 0.5 hr infusion; type: functional
Method in brief: (§2)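 An 18-h culture concentrated 50-fold was injected into the peripheral compartment 3 h pre-sampling (~10^8 CFU/ml E. faecalis, 10^9 S. aureus). Counts came from dilution plating (detection limit 2–3 log10 CFU/ml), expressed as Δlog CFU/ml from treatment start. Run in duplicate.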

Enterococcus faecalis [4] = test: AUBC (0 to 24 hrs) in Enterococcus faecalis Ef1497 in two-compartment pharmacokinetic/pharmacodynamic model at 800 mg, bid administered as 0.5 hr infusion for 2 days; type: functional
Method in brief: (§3)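 Hollow-fibre two-compartment model in cation-adjusted, protein-free MH broth at 37°C. Human total-plasma linezolid profile simulated as 0.5-h infusion every 12 h for 48 h. Concentrated 18-h culture injected into the peripheral compartment 3 h before first sample, giving about 10^8 (E. faecalis) or 10^9 (S. aureus) CFU/ml. Viable counts by dilution plating over 0–24 h. Area indices calculated versus growth control curve. Duplicate runs.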

Enterococcus faecalis [5] = test: Bactericidal activity against 2 hrs peripheral compartment culture samples of Enterococcus faecalis Ef1497 MutM3 in two-compartment pharmacokinetic/pharmacodynamic model assessed as effect on bacterial count at 200 mg, bid administered as 0.5 hr infusion; type: functional; method in brief: as §2
[6] = Cmax in two-compartment pharmacokinetic/pharmacodynamic model at 800 mg, bid administered as 0.5 hrs infusion; type: ADME, organism-based; parameters: dose 800 mg; details: iv
Enterococcus faecalis [7] = test: Bactericidal activity against 0.5 hrs peripheral compartment culture samples of Enterococcus faecalis Ef1497 MutM3 in two-compartment pharmacokinetic/pharmacodynamic model assessed as effect on bacterial count at 600 mg, bid administered as 0.5 hr infusion; type: functional; method in brief: as §1
Staphylococcus aureus [8] = test: Bactericidal activity against 48 hrs peripheral compartment culture samples of Staphylococcus aureus RN4220 in two-compartment pharmacokinetic/pharmacodynamic model assessed as effect on bacterial count at 600 mg, bid administered as 0.5 hr infusion; type: functional
Method in brief: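 An 18-h culture was concentrated 50-fold by centrifugation and injected into the peripheral compartment 3 h before first sampling, giving about 10^9 CFU/ml exponential growth. Linezolid was simulated as a 0.5-h infusion every 12 h. Samples taken from 0 to 48 h were counted by dilution plating on MH agar; the first 10-fold dilution was not plated (detection limit 2–3 log10 CFU/ml). Effect was expressed as Δlog CFU/ml from treatment start. Run in duplicate.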

[9] = Total clearance in two-compartment pharmacokinetic/pharmacodynamic model at 800 mg, bid administered as 0.5 hr infusion over 24 hrs; type: ADME, organism-based; details: in vivo, iv
Enterococcus faecalis [10] = test: Bactericidal activity against 48 hrs peripheral compartment culture samples of Enterococcus faecalis ATCC 29212 in two-compartment pharmacokinetic/pharmacodynamic model assessed as effect on bacterial count at 600 mg, bid for every 12 hrs administered as 0.5 hrs infusion; type: functional; method in brief: as §2
[11] = Tmax in two-compartment pharmacokinetic/pharmacodynamic model at 600 mg, bid administered as 0.5 hrs infusion; type: ADME, organism-based; details: iv
Method in brief: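 Two-compartment in vitro hollow-fibre model in cation-adjusted, protein-free Mueller-Hinton broth at 37°C. Human total-plasma linezolid profile simulated as 0.5-h infusion every 12 h for 48 h, computer-controlled syringe pump into central compartment. […] Peripheral samples assayed by validated HPLC-UV (quantification limit 0.39 μg/ml). Tmax read directly from concentration-time profiles. Run in duplicate.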

Enterococcus faecalis [12] = test: ABBC (0 to 24 hrs) in Enterococcus faecalis Ef1497 in two-compartment pharmacokinetic/pharmacodynamic model at 800 mg, bid administered as 0.5 hr infusion for 2 days; type: functional; method in brief: as §3
[13] = Cmax in two-compartment pharmacokinetic/pharmacodynamic model at 800 mg, bid administered as 0.5 hr infusion over 24 hrs; type: ADME, organism-based; parameters: dose 800 mg; details: iv
Enterococcus faecalis [14] = test: Bactericidal activity against 0.5 hrs peripheral compartment culture samples of Enterococcus faecalis Ef1497 in two-compartment pharmacokinetic/pharmacodynamic model assessed as effect on bacterial count at 800 mg, bid administered as 0.5 hr infusion; type: functional; method in brief: as §1
Staphylococcus aureus [15] = test: Bactericidal activity against 24 hrs peripheral compartment culture samples of Staphylococcus aureus RN4220 MutS2 in two-compartment pharmacokinetic/pharmacodynamic model assessed as effect on bacterial count at 600 mg, bid administered as 0.5 hr infusion; type: functional; method in brief: as §2
Enterococcus faecalis [16] = test: ABBC (0 to 24 hrs) in Enterococcus faecalis Ef1497 MutM3 in two-compartment pharmacokinetic/pharmacodynamic model at 200 mg, bid administered as 0.5 hr infusion for 2 days; type: functional; method in brief: as §3
[17] = Apparent volume of distribution in two-compartment pharmacokinetic/pharmacodynamic model at 800 mg, bid administered as 0.5 hr infusion over 24 hrs; type: ADME, organism-based; details: in vivo, iv
Enterococcus faecalis [18] = test: Bactericidal activity against 12.5 hrs peripheral compartment culture samples of Enterococcus faecalis ATCC 29212 in two-compartment pharmacokinetic/pharmacodynamic model assessed as effect on bacterial count at 600 mg, bid administered as 0.5 hr infusion; type: functional; method in brief: as §2
Enterococcus faecalis [19] = test: Bactericidal activity against 48 hrs peripheral compartment culture samples of Enterococcus faecalis Ef1497 MutM3 in two-compartment pharmacokinetic/pharmacodynamic model assessed as effect on bacterial count at 600 mg, bid administered as 0.5 hr infusion; type: functional; method in brief: as §2
Enterococcus faecalis [20] = test: Bactericidal activity against 1 hr peripheral compartment culture samples of Enterococcus faecalis Ef1497 MutM3 in two-compartment pharmacokinetic/pharmacodynamic model assessed as effect on bacterial count at 200 mg, bid administered as 0.5 hr infusion; type: functional; method in brief: as §1
Enterococcus faecalis [21] = test: ABBC (0 to 24 hrs) in Enterococcus faecalis Ef1497 MutM3 in two-compartment pharmacokinetic/pharmacodynamic model at 600 mg, bid administered as 0.5 hr infusion for 2 days; type: functional; method in brief: as §3
[22] = Tmax in two-compartment pharmacokinetic/pharmacodynamic model at 800 mg, bid administered as 0.5 hr infusion over 24 hrs; type: ADME, organism-based; details: iv
Enterococcus faecalis [23] = test: Bactericidal activity against 1 hr peripheral compartment culture samples of Enterococcus faecalis Ef1497 in two-compartment pharmacokinetic/pharmacodynamic model assessed as effect on bacterial count at 600 mg, bid administered as 0.5 hr infusion; type: functional; method in brief: as §1
[24] = Total clearance in two-compartment pharmacokinetic/pharmacodynamic model at 800 mg, bid administered as 0.5 hrs infusion; type: ADME, organism-based; details: iv
Enterococcus faecalis [25] = test: Bactericidal activity against 1 hr peripheral compartment culture samples of Enterococcus faecalis Ef1497 in two-compartment pharmacokinetic/pharmacodynamic model assessed as effect on bacterial count at 800 mg, bid administered as 0.5 hr infusion; type: functional; method in brief: as §1

## CC(=O)NC[C@H]1CN(c2ccc(N3CCOCC3)c(F)c2)C(=O)O1 [LINEZOLID]
[1]
  MRT: 486 min
Staphylococcus aureus [2]
  log10CFU/ml: -0.21
Enterococcus faecalis [3]
  log10CFU/ml: 0.52
Enterococcus faecalis [4]
  AUBC: 210.5 log10CFU/ml.hr
Enterococcus faecalis [5]
  log10CFU/ml: 0.06
[6]
  Cmax: 19200 ng/mL
Enterococcus faecalis [7]
  log10CFU/ml: -0.01
Staphylococcus aureus [8]
  log10CFU/ml: 0.32
[9]
  clearance: 228 mL/min
Enterococcus faecalis [10]
  log10CFU/ml: 0.53
[11]
  Tmax: 30 min
Enterococcus faecalis [12]
  ABBC: 3.6 log10CFU/ml.hr
[13]
  Cmax: 19500 ng/mL
Enterococcus faecalis [14]
  log10CFU/ml: 0.08
Staphylococcus aureus [15]
  log10CFU/ml: 0.52
Enterococcus faecalis [16]
  ABBC: 2.32 log10CFU/ml.hr
[17]
  Vd: 102 L
Enterococcus faecalis [18]
  log10CFU/ml: 0.1
Enterococcus faecalis [19]
  log10CFU/ml: 0.45
Enterococcus faecalis [20]
  log10CFU/ml: 0.02
Enterococcus faecalis [21]
  ABBC: -2.66 log10CFU/ml.hr
[22]
  Tmax: 30 min
Enterococcus faecalis [23]
  log10CFU/ml: -0.05
[24]
  clearance: 287 mL/min
Enterococcus faecalis [25]
  log10CFU/ml: -0.02
